Experiment [1] has as its system histone H3 acetylation in HeLa cells. The experiment can be described thus: Histone H3 acetylation level in HeLa cells treated with GCN5/PCAF inhibitor. To be noted: Figure S5C. The format is cell-based.
In experiment [2] the test system is AF9 occupancy on MYC in HeLa cells. The experiment can be described thus: AF9 occupancy on MYC in HeLa cells treated with GCN5/PCAF inhibitor. The experiment is classed as cell-based. The following applies: Figure S5C. An outline of the steps: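 HeLa cells (endogenous AF9 has no ChIP-grade antibody, so a line stably expressing Flag-AF9 was used) were treated with the GCN5/PCAF inhibitor. Cells were crosslinked with 1% formaldehyde for 10 min, then quenched with 125 mM glycine. Nuclei were sonicated and immunoprecipitated with 2–4 µg antibody overnight at 4°C, collected with Staph A cells, washed and reverse-crosslinked. MYC DNA was quantified by SYBR Green qPCR. Differences were tested by two-way unpaired Student's t-test.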

Experiment [3] deals with human AF9 YEATS (1–138) (human) (UniProt P42568). The experiment can be described thus: ITC. A general note: In ITC the heat of successive injections is recorded.
A further experiment concerns the target T1, AF9 YEATS domain (Homo sapiens, UniProt P42568).
T1 sequence (P42568 1-138 limits assumed): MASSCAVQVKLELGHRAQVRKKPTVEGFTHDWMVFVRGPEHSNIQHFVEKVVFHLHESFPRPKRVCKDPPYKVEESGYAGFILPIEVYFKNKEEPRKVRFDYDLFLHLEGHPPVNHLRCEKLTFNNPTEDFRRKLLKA
The experiment can be described thus: Isothermal titration calorimetry. The following applies: ITC; different frames of the H3K9ac peptides; Figure 4A. The experiment is classed as binding.

No end group written: not given here.

`Clc1ccc(-c2csc(NN=C3CCCC3)n2)cc1` [CPTH2]: in experiment [1], the “histone H3 acetylation levels” value was “reduced”. The “AF9 occupancy on MYC” value in experiment [2] was “reduced”.

Take “H3K9ac peptide with H3R8 substituted with alanine”: in experiment [3], the fold binding reduction against the H3K9ac peptide turned out to be 200 fold.

As to H3K18ac peptide (ITC), the Kd (usually the concentration at which binding is half-saturated) in experiment [3] was 11 µM.

The compound H3K27ac peptide (ITC) returned a Kd in experiment [3] of 7 µM.

Turning to “H3_7–11K9ac: H3K9ac peptide frame 7–11 (ARK(Ac)ST)”, the “binding (in words)” value with AF9 YEATS domain is given as “no binding”.

The record behind these values is paper PMC4344132 (Cell, 2014).
